Converted amounts (≈) assume the structure as drawn.
Experiments:
Candida albicans [1] = assay: Antifungal activity against planktonic form of Candida albicans ATCC 10231 by broth microdilution method; type: organism-based; settings: in vitro
How it was run: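 CLSI M27-A3 broth microdilution. Cells grown on Sabouraud dextrose agar at 35°C for 24 h; final inoculum 1×10^3–5×10^3 cells/mL. Compounds from DMSO stocks, final DMSO below 1%, final range 256–0.25 µg/mL. Controls were DMSO 1% and fluconazole reference. MIC50 is the lowest concentration giving ≥50% growth inhibition. Three independent experiments in duplicate; median reported.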

[2] = Toxicity in Galleria mellonella larvae assessed as larval survival at 50 ug/ml after 72 hrs relative to control
How it was run: (§1)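 Ten healthy larvae per group, stored at 15°C in the dark. Each got a 20 µL injection into the haemocoel via the last left proleg, with compound freshly made in sterile water containing <1% v/v DMSO. Larvae were incubated at 30°C and survival scored every 24 h; death was no movement on stimulation plus cuticle discolouration. Controls were untreated, pierced-only and vehicle. Mean % survival of two independent experiments.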

[3] = Toxicity in Galleria mellonella larvae assessed as larval survival at 1000 ug/ml after 72 hrs relative to control; how it was run: as §1
Candida albicans [4] = assay: Antibiofilm activity against Candida albicans PMC 1082 assessed as inhibition of biofilm formation by XTT reduction assay; type: functional
How it was run: (§2)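 Biofilm method of Pierce et al. Biofilms were treated either during formation or once mature (24 h preformed). Metabolic activity of the cells within the biofilm was read by XTT reduction. BMIC50 is the lowest concentration giving a 50% drop in metabolic activity versus the untreated growth control. At least two experiments on separate dates, triplicate, reported as median.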

[5] = Toxicity in Galleria mellonella larvae assessed as larval survival at 50 ug/ml after 24 hrs relative to control; how it was run: as §1
[6] = Toxicity in Galleria mellonella larvae assessed as larval survival at 500 ug/ml after 48 hrs relative to control; how it was run: as §1
Candida albicans [7] = assay: Antibiofilm activity against Candida albicans ATCC 10231 assessed as inhibition of mature biofilm formation by XTT reduction assay; type: functional
How it was run: (§3)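 Biofilm assay after Pierce et al., with compound applied either during biofilm formation or to 24 h pre-formed (mature) biofilm. Read-out is metabolic activity of cells in the biofilm by XTT reduction. BMIC50 is the lowest concentration giving a 50% drop relative to untreated growth control. Tested in triplicate, at least two experiments on separate dates; median reported.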

Candida albicans [8] = assay: Antifungal activity against planktonic form of Candida albicans ATCC 10261 by broth microdilution method; type: organism-based; settings: in vitro
How it was run: (§4)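 Broth microdilution per CLSI M27-A3 and M27-S4. Strains were grown on Sabouraud dextrose agar at 35°C for 24 h. Final inoculum 1×10^3–5×10^3 cells/mL. Compounds were dissolved in DMSO (final <1%); 1% DMSO served as control. Final range 256–0.25 µg/mL. MIC50 is the lowest concentration giving ≥50% growth inhibition. Three independent experiments in duplicate, median; fluconazole as reference.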

[9] = Toxicity in Galleria mellonella larvae assessed as larval survival at 1000 ug/ml after 48 hrs relative to control; how it was run: as §1
Candida albicans [10] = assay: Antibiofilm activity against Candida albicans PMC 1042 assessed as inhibition of biofilm formation by XTT reduction assay; type: functional; how it was run: as §2
[11] = Toxicity in Galleria mellonella larvae assessed as larval survival at 100 ug/ml after 48 hrs relative to control; how it was run: as §1
Candida albicans [12] = assay: Antibiofilm activity against Candida albicans PMC 1042 assessed as inhibition of mature biofilm formation by XTT reduction assay; type: functional; how it was run: as §2
Candida albicans [13] = assay: Antibiofilm activity against Candida albicans PMC 1082 assessed as inhibition of mature biofilm formation by XTT reduction assay; type: functional; how it was run: as §2
[14] = Toxicity in Galleria mellonella larvae assessed as larval survival at 500 ug/ml after 24 hrs relative to control; how it was run: as §1
[15] = Toxicity in Galleria mellonella larvae assessed as larval survival at 10 ug/ml after 72 hrs relative to control; how it was run: as §1
[16] = Toxicity in Galleria mellonella larvae assessed as larval survival at 10 ug/ml after 24 hrs relative to control; how it was run: as §1
Candida albicans [17] = assay: Antibiofilm activity against Candida albicans ATCC 10261 assessed as inhibition of mature biofilm formation by XTT reduction assay; type: functional; how it was run: as §2
Candida albicans [18] = assay: Antibiofilm activity against Candida albicans ATCC 10231 assessed as inhibition of biofilm formation by XTT reduction assay; type: functional; how it was run: as §3
Candida albicans [19] = assay: Antibiofilm activity against Candida albicans ATCC 10261 assessed as inhibition of biofilm formation by XTT reduction assay; type: functional; how it was run: as §2
[20] = Toxicity in Galleria mellonella larvae assessed as larval survival at 10 ug/ml after 48 hrs relative to control; how it was run: as §1
[21] = Toxicity in Galleria mellonella larvae assessed as larval survival at 1000 ug/ml after 24 hrs relative to control; how it was run: as §1
[22] = Toxicity in Galleria mellonella larvae assessed as larval survival at 50 ug/ml after 48 hrs relative to control; how it was run: as §1
[23] = Toxicity in Galleria mellonella larvae assessed as larval survival at 100 ug/ml after 24 hrs relative to control; how it was run: as §1
Candida albicans [24] = assay: Antifungal activity against planktonic form of Candida albicans PMC 1082 by broth microdilution method; type: organism-based; settings: in vitro; how it was run: as §4
Candida albicans [25] = assay: Antifungal activity against planktonic form of Candida albicans PMC 1042 by broth microdilution method; type: organism-based; settings: in vitro; how it was run: as §4
[26] = Toxicity in Galleria mellonella larvae assessed as larval survival at 100 ug/ml after 72 hrs relative to control; how it was run: as §1
[27] = Toxicity in Galleria mellonella larvae assessed as larval survival at 500 ug/ml after 72 hrs relative to control; how it was run: as §1
[28] = Toxicity in Galleria mellonella larvae assessed as larval survival at 5 ug/ml after 72 hrs relative to control; how it was run: as §1
[29] = Toxicity in Galleria mellonella larvae assessed as larval survival at 5 ug/ml after 48 hrs relative to control; how it was run: as §1
[30] = Toxicity in Galleria mellonella larvae assessed as larval survival at 5 ug/ml after 24 hrs relative to control; how it was run: as §1

CC(C)Cc1ccc(C(C)C(=O)NCCc2c[nH]c3ccccc23)cc1 (stereo unspecified)
MIC50 (Candida albicans [1]): > 128 µg/mL
survival at 72 h [2]: 100%
survival at 72 h [3]: 100%
MBIC50 (Candida albicans [4]): 8 µg/mL
survival at 24 h [5]: 100%
survival at 48 h [6]: 100%
MBIC50 (Candida albicans [7]): 8 µg/mL
MIC50 (Candida albicans [8]): > 256 µg/mL
survival at 48 h [9]: 100%
MBIC50 (Candida albicans [10]): 8 µg/mL
survival at 48 h [11]: 100%
MBIC50 (Candida albicans [12]): 2 µg/mL
MBIC50 (Candida albicans [13]): 4 µg/mL
survival at 24 h [14]: 100%
survival at 72 h [15]: 100%
survival at 24 h [16]: 100%
MBIC50 (Candida albicans [17]): 8 µg/mL
MBIC50 (Candida albicans [18]): 16 µg/mL
MBIC50 (Candida albicans [19]): 8 µg/mL
survival at 48 h [20]: 100%
survival at 24 h [21]: 100%
survival at 48 h [22]: 100%
survival at 24 h [23]: 100%
MIC50 (Candida albicans [24]): > 256 µg/mL
MIC50 (Candida albicans [25]): > 256 µg/mL
survival at 72 h [26]: 100%
survival at 72 h [27]: 100%

O=[N+]([O-])c1ccc(N2CCN(Cc3c[nH]c4ccccc34)CC2)cc1
survival at 72 h [28]: 100%
MIC50 (Candida albicans [1]): > 128 µg/mL
survival at 72 h [2]: 100%
survival at 48 h [29]: 100%
MBIC50 (Candida albicans [4]): 32 µg/mL
survival at 24 h [5]: 100%
survival at 48 h [6]: 100%
MBIC50 (Candida albicans [7]): 4 µg/mL
MIC50 (Candida albicans [8]): > 256 µg/mL
MBIC50 (Candida albicans [10]): 32 µg/mL
survival at 48 h [11]: 100%
MBIC50 (Candida albicans [12]): 2 µg/mL
MBIC50 (Candida albicans [13]): 2 µg/mL
survival at 24 h [14]: 100%
survival at 72 h [15]: 100%
survival at 24 h [16]: 100%
MBIC50 (Candida albicans [17]): 8 µg/mL
MBIC50 (Candida albicans [18]): >128 µg/mL
MBIC50 (Candida albicans [19]): 32 µg/mL
survival at 48 h [20]: 100%
survival at 48 h [22]: 100%
survival at 24 h [30]: 100%
survival at 24 h [23]: 100%
MIC50 (Candida albicans [24]): > 256 µg/mL
MIC50 (Candida albicans [25]): > 256 µg/mL
survival at 72 h [26]: 100%
survival at 72 h [27]: 100%

c1ccc2cc(CNCCc3c[nH]c4ccccc34)ccc2c1
survival at 72 h [28]: 100%
MIC50 (Candida albicans [1]): 16 µg/mL (≈ 53.3 µM)
survival at 72 h [2]: 90%
survival at 48 h [29]: 100%
MBIC50 (Candida albicans [4]): 8 µg/mL
survival at 24 h [5]: 90%
survival at 48 h [6]: 100%
MBIC50 (Candida albicans [7]): 2 µg/mL
MIC50 (Candida albicans [8]): 32 µg/mL (≈ 107 µM)
MBIC50 (Candida albicans [10]): 8 µg/mL
survival at 48 h [11]: 100%
MBIC50 (Candida albicans [12]): 2 µg/mL
MBIC50 (Candida albicans [13]): 2 µg/mL
survival at 24 h [14]: 100%
survival at 72 h [15]: 100%
survival at 24 h [16]: 100%
MBIC50 (Candida albicans [17]): 8 µg/mL
MBIC50 (Candida albicans [18]): 8 µg/mL
MBIC50 (Candida albicans [19]): 8 µg/mL
survival at 48 h [20]: 100%
survival at 48 h [22]: 90%
survival at 24 h [30]: 100%
survival at 24 h [23]: 100%
MIC50 (Candida albicans [24]): 32 µg/mL (≈ 107 µM)
MIC50 (Candida albicans [25]): 128 µg/mL (≈ 426 µM)
survival at 72 h [26]: 100%
survival at 72 h [27]: 100%

From ChEMBL document CHEMBL4400512, “Searching for new agents active against Candida albicans biofilm: A series of indole derivatives, design, synthesis and biological evaluation” (Eur J Med Chem, 2019)
